Experimental data published in ChEMBL document CHEMBL5705905, “Pharmacological targeting of kinases MST1 and MST2 augments tissue repair and regeneration” (Sci Transl Med, 2016).
Calls of active or inactive are those of the source. The rule behind the calls is not given here.

What was measured:
Homo sapiens [1] = species: Homo sapiens; assay: Inhibition of recombinant His-tagged full-length MST1 Y101F/D109A mutant (unknown origin) expressing in Escherichia coli assessed as GST-tagged MOB1 phosphorylation level at 0.01 to 1 uM incubated for 15 min by immunoblot analysis; settings: dose 0.01-1 µM
[2] = biological target: Mitogen-activated protein kinase kinase kinase 7 (Homo sapiens) (UniProt O43318); assay: Inhibition of TAK1 (unknown origin) assessed as remaining activity at 1 uM by Kinome scan method relative to control
[3] = biological target: Serine/threonine-protein kinase 26 (Homo sapiens, UniProt Q9P289); assay: Inhibition of MST4 (unknown origin) assessed as remaining activity at 1 uM by Kinome scan method relative to control
[4] = biological target: Vascular endothelial growth factor receptor 2 (Homo sapiens) (UniProt P35968); assay: Inhibition of VEGFR2 (unknown origin) assessed as remaining activity at 1 uM by Kinome scan method relative to control
Vascular endothelial growth factor receptor 2 (Homo sapiens), sequence (P35968 whole entry, the tested form may be a part): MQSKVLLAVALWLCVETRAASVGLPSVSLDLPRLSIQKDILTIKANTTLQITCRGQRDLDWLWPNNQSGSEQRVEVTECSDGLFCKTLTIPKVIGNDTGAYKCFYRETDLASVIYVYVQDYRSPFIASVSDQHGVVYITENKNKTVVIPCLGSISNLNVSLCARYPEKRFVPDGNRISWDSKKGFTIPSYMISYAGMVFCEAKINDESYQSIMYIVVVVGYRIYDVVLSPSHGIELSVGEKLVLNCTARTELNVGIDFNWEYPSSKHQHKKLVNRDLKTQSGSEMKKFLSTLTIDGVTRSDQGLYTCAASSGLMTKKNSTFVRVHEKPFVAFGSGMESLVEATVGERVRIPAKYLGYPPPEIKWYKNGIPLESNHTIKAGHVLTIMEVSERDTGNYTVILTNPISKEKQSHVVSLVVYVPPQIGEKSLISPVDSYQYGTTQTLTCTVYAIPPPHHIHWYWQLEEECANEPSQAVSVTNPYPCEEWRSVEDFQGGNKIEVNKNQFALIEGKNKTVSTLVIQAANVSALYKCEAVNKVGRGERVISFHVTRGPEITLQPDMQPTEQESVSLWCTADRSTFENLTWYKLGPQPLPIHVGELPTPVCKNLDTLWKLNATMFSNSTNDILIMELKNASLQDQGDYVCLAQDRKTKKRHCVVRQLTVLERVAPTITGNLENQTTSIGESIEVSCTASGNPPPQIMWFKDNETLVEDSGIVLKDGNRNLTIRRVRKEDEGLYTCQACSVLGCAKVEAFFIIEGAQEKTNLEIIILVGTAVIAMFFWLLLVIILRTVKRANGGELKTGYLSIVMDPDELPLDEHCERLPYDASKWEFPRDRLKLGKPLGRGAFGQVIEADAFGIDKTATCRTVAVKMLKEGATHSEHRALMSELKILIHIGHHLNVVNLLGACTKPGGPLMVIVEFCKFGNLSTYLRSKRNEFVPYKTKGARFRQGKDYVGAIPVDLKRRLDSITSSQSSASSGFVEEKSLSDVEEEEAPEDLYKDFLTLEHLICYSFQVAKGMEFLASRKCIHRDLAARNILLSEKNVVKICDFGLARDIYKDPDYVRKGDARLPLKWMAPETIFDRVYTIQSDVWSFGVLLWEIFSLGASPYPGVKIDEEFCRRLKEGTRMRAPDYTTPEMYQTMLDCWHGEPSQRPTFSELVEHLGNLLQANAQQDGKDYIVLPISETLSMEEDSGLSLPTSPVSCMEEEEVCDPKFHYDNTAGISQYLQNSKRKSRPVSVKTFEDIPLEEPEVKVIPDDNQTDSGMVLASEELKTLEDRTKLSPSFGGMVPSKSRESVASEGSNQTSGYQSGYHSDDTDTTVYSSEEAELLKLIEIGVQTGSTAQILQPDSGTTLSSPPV

[5] = biological target: Non-receptor tyrosine-protein kinase TYK2 (Homo sapiens, UniProt P29597); assay: Inhibition of TYK2 JH1 domain (unknown origin) assessed as remaining activity at 1 uM by Kinome scan method relative to control
Non-receptor tyrosine-protein kinase TYK2, sequence (P29597 whole entry, the tested form may be a part): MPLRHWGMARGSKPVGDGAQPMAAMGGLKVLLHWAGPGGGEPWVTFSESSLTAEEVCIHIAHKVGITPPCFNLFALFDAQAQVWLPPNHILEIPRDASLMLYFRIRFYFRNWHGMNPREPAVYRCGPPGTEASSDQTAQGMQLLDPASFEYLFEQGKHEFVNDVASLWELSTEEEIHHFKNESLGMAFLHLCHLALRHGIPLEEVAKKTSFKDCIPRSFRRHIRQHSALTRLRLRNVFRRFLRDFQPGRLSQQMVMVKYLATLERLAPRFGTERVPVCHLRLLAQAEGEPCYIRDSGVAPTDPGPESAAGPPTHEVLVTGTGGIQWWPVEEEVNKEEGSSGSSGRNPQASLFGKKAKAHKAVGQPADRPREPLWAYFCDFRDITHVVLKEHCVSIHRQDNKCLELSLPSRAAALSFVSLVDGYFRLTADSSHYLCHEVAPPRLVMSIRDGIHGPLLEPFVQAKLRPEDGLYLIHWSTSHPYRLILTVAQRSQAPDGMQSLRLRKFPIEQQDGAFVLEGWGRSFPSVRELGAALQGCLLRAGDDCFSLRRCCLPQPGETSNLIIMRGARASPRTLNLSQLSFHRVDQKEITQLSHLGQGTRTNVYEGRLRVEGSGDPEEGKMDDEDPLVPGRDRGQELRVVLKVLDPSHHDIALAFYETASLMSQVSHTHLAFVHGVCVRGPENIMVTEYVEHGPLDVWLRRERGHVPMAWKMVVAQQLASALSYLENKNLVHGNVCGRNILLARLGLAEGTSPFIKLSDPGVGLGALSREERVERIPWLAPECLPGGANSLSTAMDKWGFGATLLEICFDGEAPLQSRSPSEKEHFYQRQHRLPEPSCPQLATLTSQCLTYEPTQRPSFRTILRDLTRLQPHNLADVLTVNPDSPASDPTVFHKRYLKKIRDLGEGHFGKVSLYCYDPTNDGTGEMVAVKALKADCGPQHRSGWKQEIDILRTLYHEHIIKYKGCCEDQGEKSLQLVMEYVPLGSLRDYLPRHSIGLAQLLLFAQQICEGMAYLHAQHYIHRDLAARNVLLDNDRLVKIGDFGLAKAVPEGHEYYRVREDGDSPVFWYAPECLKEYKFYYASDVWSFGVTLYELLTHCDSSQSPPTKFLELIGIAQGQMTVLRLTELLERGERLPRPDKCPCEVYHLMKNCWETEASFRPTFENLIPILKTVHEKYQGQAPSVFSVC

[6] = biological target: Serine/threonine-protein kinase D2 (Homo sapiens) (UniProt Q9BZL6); assay: Inhibition of PRKD2 (unknown origin) assessed as remaining activity at 1 uM by Kinome scan method relative to control
Serine/threonine-protein kinase D2 (Homo sapiens), sequence (Q9BZL6 whole entry): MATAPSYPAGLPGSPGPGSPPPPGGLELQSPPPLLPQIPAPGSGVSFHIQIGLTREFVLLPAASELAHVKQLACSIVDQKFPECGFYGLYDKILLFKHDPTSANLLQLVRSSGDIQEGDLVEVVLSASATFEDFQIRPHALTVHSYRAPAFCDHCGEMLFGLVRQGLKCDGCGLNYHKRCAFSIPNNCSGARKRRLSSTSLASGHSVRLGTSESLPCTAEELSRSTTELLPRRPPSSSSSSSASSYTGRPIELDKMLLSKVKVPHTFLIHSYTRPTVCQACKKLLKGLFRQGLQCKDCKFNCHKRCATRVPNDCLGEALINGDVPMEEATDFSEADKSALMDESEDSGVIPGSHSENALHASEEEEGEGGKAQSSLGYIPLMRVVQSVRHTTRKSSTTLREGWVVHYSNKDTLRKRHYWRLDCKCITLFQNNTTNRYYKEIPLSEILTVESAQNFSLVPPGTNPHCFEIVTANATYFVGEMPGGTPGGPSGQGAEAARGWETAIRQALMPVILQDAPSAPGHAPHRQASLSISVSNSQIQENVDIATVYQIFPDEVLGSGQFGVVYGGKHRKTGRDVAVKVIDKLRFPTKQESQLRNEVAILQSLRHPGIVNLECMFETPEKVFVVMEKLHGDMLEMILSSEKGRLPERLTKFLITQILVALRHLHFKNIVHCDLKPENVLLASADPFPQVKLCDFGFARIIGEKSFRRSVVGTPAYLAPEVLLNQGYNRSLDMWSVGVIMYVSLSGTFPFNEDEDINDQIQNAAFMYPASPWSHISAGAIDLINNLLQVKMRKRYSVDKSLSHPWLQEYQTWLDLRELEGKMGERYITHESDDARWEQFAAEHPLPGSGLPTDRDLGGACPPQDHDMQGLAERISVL

[7] = biological target: NUAK family SNF1-like kinase 1 (Homo sapiens) (UniProt O60285); assay: Inhibition of ARK5 (unknown origin) assessed as remaining activity at 1 uM by Kinome scan method relative to control
How it was run: (§1)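 Active-site-dependent competition-binding (KINOMEscan) panel of 468 kinases, test compound at 1 μM (from a 10 mM DMSO stock). Read-out is ctrl% = (test signal − positive control signal)/(negative control signal − positive control signal) × 100. DMSO is the negative control (100%) and a control compound is the positive control (0%). Lower ctrl% means tighter binding.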

[8] = biological target: Mitogen-activated protein kinase 15 (Homo sapiens) (UniProt Q8TD08); assay: Inhibition of ERK8 (unknown origin) assessed as remaining activity at 1 uM by Kinome scan method relative to control
[9] = biological target: Cyclin-dependent kinase 2 homolog (Plasmodium falciparum (isolate K1 / Thailand)) (UniProt Q07785); assay: Inhibition of Plasmodium falciparum PK5 assessed as remaining activity at 1 uM by Kinome scan method relative to control
Cyclin-dependent kinase 2 homolog (Plasmodium falciparum (isolate K1 / Thailand)), sequence (Q07785 whole entry): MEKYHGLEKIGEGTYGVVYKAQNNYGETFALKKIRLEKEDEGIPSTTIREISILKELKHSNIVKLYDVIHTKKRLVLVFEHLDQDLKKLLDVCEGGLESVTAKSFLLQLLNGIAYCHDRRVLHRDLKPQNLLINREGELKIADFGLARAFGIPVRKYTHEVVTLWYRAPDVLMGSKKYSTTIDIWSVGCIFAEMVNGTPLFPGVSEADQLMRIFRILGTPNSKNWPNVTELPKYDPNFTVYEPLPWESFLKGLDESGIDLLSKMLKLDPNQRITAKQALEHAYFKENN

Homo sapiens [10] = species: Homo sapiens; assay: Inhibition of ALK C1156V mutant (unknown origin) assessed as remaining activity at 1 uM by Kinome scan method relative to control
How it was run: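 KINOMEscan active-site-dependent competition-binding panel of 468 kinases, compound at 1 μM from a DMSO stock. Result reported as ctrl% = (test signal − positive control signal)/(negative control signal − positive control signal) × 100. The negative control is DMSO (100%) and the positive control is a control compound (0%). Lower ctrl% means tighter binding.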

[11] = biological target: Mitogen-activated protein kinase 4 (Homo sapiens) (UniProt P31152); assay: Inhibition of ERK4 (unknown origin) assessed as remaining activity at 1 uM by Kinome scan method relative to control
Mus musculus [12] = assay: Protection against human hepatocyte transplanted FRG mouse assessed as Fah-deficient hepatocyte survival at 1 mg/kg, ip administrated once a daily for 28 days by H&E staining based immunohistochemical analysis; format: functional, organism-based; settings: Liver, time 28.0 day
[13] = biological target: Discoidin domain-containing receptor 2 (Homo sapiens) (UniProt Q16832); assay: Inhibition of DDR2 (unknown origin) assessed as remaining activity at 1 uM by Kinome scan method relative to control
Discoidin domain-containing receptor 2 (Homo sapiens), sequence (Q16832 whole entry, the tested form may be a part): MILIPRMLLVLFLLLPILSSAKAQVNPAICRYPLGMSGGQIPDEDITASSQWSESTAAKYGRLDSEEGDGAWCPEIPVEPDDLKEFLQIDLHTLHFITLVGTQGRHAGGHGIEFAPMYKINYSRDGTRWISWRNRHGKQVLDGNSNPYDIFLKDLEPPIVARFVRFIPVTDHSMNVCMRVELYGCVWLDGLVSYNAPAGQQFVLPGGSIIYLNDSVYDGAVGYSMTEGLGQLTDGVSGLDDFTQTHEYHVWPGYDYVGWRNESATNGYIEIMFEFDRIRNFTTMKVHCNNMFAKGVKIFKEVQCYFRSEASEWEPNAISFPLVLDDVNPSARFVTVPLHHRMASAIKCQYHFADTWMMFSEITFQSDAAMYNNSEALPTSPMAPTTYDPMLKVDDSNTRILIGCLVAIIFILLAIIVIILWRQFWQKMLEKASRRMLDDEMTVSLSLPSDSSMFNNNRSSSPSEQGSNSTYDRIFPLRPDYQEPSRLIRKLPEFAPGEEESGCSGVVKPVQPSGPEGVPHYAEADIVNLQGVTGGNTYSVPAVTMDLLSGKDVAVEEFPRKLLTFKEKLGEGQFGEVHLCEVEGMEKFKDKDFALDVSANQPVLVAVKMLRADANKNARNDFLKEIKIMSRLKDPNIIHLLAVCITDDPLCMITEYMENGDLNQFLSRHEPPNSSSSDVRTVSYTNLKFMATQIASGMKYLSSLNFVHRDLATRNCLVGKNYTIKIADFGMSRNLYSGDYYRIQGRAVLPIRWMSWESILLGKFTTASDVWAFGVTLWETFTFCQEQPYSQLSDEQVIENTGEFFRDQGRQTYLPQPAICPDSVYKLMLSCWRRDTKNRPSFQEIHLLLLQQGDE

[14] = biological target: Serine/threonine-protein kinase ULK2 (Homo sapiens, UniProt Q8IYT8); assay: Binding affinity to ULK2 (unknown origin) assessed as dissociation constant
Mus musculus [15] = assay: In vivo inhibition of MST1/2 in mouse assessed as block in MOB1 phosphorylation level at 1 mg/kg, ip administration by immunoblot analysis; format: functional, organism-based
How it was run: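 Wild-type mice received escalating intraperitoneal doses, and livers were collected 3 h later. Liver lysates were immunoblotted for p-MOB1 and quantified relative to controls. Means ± SD, n = 3, Student's t test.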

[16] = biological target: Serine/threonine-protein kinase PLK1 (Homo sapiens) (UniProt P53350); assay: Inhibition of PLK1 (unknown origin) assessed as remaining activity at 1 uM by Kinome scan method relative to control
[17] = biological target: Casein kinase I isoform gamma-3 (Homo sapiens) (UniProt Q9Y6M4); assay: Inhibition of CSNK1G3 (unknown origin) assessed as remaining activity at 1 uM by Kinome scan method relative to control
Casein kinase I isoform gamma-3 (Homo sapiens), sequence (Q9Y6M4 whole entry, looked up, canonical isoform): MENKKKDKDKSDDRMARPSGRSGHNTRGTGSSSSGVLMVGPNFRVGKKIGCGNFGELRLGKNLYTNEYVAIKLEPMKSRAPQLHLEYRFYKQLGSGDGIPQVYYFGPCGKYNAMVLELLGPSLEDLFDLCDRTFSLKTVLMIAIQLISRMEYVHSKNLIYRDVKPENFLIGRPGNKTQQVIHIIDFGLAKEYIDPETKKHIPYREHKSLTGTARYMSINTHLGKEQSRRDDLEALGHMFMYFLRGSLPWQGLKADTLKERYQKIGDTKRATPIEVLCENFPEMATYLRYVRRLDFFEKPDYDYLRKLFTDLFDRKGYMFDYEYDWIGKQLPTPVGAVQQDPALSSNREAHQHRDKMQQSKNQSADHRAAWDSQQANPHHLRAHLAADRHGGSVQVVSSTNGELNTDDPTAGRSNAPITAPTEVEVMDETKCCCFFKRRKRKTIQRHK
How it was run: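 Active-site-dependent competition-binding profiling (KINOMEscan) at 1 μM against a 468-kinase panel; compound supplied from a 10 mM DMSO stock. Read-out is ctrl% = (test signal − positive control signal)/(negative control signal − positive control signal) × 100. DMSO is the negative control (100%) and a control compound the positive control (0%). Lower ctrl% means tighter binding.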

[18] = Oral bioavailability in male Sprague-Dawley rat at 10 mg/kg measured for 24 hrs by LC-MS/MS analysis; format: ADME, organism-based; settings: in vivo
[19] = biological target: Tyrosine-protein kinase ABL2 (Homo sapiens) (UniProt P42684); assay: Inhibition of ABL2 (unknown origin) assessed as remaining activity at 1 uM by Kinome scan method relative to control; how it was run: as §1
[20] = biological target: Serine/threonine-protein kinase 17A (Homo sapiens) (UniProt Q9UEE5); assay: Inhibition of DRAK1 (unknown origin) assessed as remaining activity at 1 uM by Kinome scan method relative to control
[21] = biological target: Serine/threonine-protein kinase PknB (Mycobacterium tuberculosis) (UniProt P9WI81); assay: Inhibition of Mycobacterium tuberculosis PknB assessed as remaining activity at 1 uM by Kinome scan method relative to control
How it was run: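 KINOMEscan active-site competition binding assay at 1 μM against 468 kinases. Ctrl% = (test − positive control)/(negative control DMSO − positive control) × 100; lower values mean tighter binding.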

Mus musculus [22] = assay: Protection against Mst1fl/fl Mst2fl/fl-Alb-Cre double knockout mouse assessed as Ki67-positive cells at 1 mg/kg, ip administrated twice a day for 2 days measured after 36 hrs by immunohistochemical staining; format: functional, organism-based; settings: Liver, time 2.0 day

CN1C(=O)c2sccc2N(C)c2nc(Nc3ccc(S(N)(=O)=O)cc3)ncc21
inhibition (Homo sapiens [1]): Active
Activity [2]: 71%
Activity [3]: 0.6%
Activity [4]: 100%
Activity [5]: 2.7%
Activity [6]: 87%
Activity [7]: 96%
Activity [8]: 79%
Activity [9]: 93%
Activity (Homo sapiens [10]): 95%
Activity [11]: 80%
Activity (Mus musculus [12]): inactive
Activity [13]: 100%
Kd [14]: 0.035 µM
inhibition (Mus musculus [15]): Active
Activity [16]: 70%
Activity [17]: 72%
bioavailability [18]: 39.5%
Activity [19]: 96%
Activity [20]: 100%
Activity [21]: 89%
Activity (Mus musculus [22]): inactive
